pEC50: −log10 of the molar value.

The nature of data set [1]: Inhibition of mouse RML prion protein infected in mouse ScN2a-cl3 cells after 5 days. It is filed as cell-based. The settings on record: N2a-cl3, 120 h.
Data set [2] deals with Brain. In words: (§1) AUC in mouse brain at 10 mg/kg, po administered as single dose. More on the design: dose 10 mg/kg, route oral. It is filed as ADME, organism-based. The settings on record: in vivo.
Data set [3] relates to Brain. Description: (§2) Cmax in mouse brain at 10 mg/kg, po administered as single dose. Type of data set: ADME, organism-based. More on the design: dose 10 mg/kg, route oral. The settings on record: in vivo.
Data set [4] relates to Plasma. In words: (§3) AUC in mouse plasma at 10 mg/kg, po administered as single dose. It is filed as ADME, organism-based. More on the design: dose 10 mg/kg, route oral. The settings on record: in vivo.
The nature of data set [5]: AUC in mouse brain at 40 mg/kg, po administered as single dose. It is filed as ADME, organism-based. Also on record: dose 40 mg/kg, route oral.
Data set [6] is described as follows: Ratio of drug level in brain to plasma in FVB mouse brain at 10 mg/kg, po administered as single dose. Also on record: dose 10 mg/kg, route oral. Type of data set: ADME, organism-based. The settings on record: brain and plasma, read-out: BPR. In outline: (§4)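 Female FVB mice were given a single dose, 1 mg/kg iv or 10 mg/kg po, and plasma and brain were analysed separately. Brain samples were whole-brain homogenate. Parameters came from concentration–time curves: Vss, clearance, half-life, Cmax, AUC, brain/plasma AUC ratio and bioavailability.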

Data set [7] can be described thus: Volume of distribution at steady state in FVB mouse plasma at 1 mg/kg, iv administered as single dose. Type of data set: ADME, organism-based. More on the design: dose 1 mg/kg, route intravenous. The settings on record: read-out: Vdss. In outline: as §4
A short description of data set [8]: AUC in FVB mouse plasma at 10 mg/kg, po administered as single dose. It is filed as ADME, organism-based. More on the design: dose 10 mg/kg, route oral.
The nature of data set [9]: Half life in FVB mouse plasma at 1 mg/kg, iv administered as single dose. It is filed as ADME, organism-based. Also on record: dose 1 mg/kg, route intravenous. In outline: as §4
A short description of data set [10]: AUC in FVB mouse brain at 10 mg/kg, po administered as single dose. Type of data set: ADME, organism-based. More on the design: dose 10 mg/kg, route oral.
Data set [11] in a line: Clearance in FVB mouse plasma at 1 mg/kg, iv administered as single dose. Type of data set: ADME, organism-based. More on the design: dose 1 mg/kg, route intravenous. A digest of the protocol:
as §4

Data set [12] in a line: Half life in FVB mouse plasma at 10 mg/kg, po administered as single dose. It is filed as ADME, organism-based. Also on record: dose 10 mg/kg, route oral. A digest of the protocol:
as §4

The nature of data set [13]: Cmax in FVB mouse plasma at 10 mg/kg, po administered as single dose. Type of data set: ADME, organism-based. More on the design: dose 10 mg/kg, route oral. In outline: as §4
The nature of data set [14]: Cmax in FVB mouse plasma at 1 mg/kg, iv administered as single dose. Also on record: dose 1 mg/kg, route intravenous. Type of data set: ADME, organism-based. In outline:
as §4

Data set [15] in a line: Oral bioavailability in FVB mouse […] at 10 mg/kg administered as single dose. Type of data set: ADME, organism-based. The settings on record: plasma. A digest of the protocol:
as §4

A short description of data set [16]: AUC in FVB mouse plasma at 1 mg/kg, iv administered as single dose. It is filed as ADME, organism-based. More on the design: dose 1 mg/kg, route intravenous.
Data set [17] in a line: Cmax in FVB mouse brain at 10 mg/kg, po administered as single dose. It is filed as ADME, organism-based. Also on record: dose 10 mg/kg, route oral. A digest of the protocol:
as §4

Data set [18] in a line: Drug concentration at steady state in mouse brain assessed as total compound level in brain homogenates at 40 mg/kg/day, po measured after 3 days. Type of data set: ADME, organism-based. Also on record: route oral. The settings on record: brain homogenate, read-out: Css. In outline: (§5)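 Mice received compound mixed into a liquid rodent diet for 3 days at about 40, 80, 130 or 210 mg kg-1 day-1. Plasma and brain were collected at the end of the last dosing cycle, at a single time point, and analysed as in the single-dose PK studies. Values are total drug in brain homogenate and are treated as pseudo-steady-state concentrations.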

Data set [19] can be described thus: Drug concentration at steady state in mouse brain assessed as total compound level in brain homogenates at 130 mg/kg/day, po measured after 3 days. Type of data set: ADME, organism-based. More on the design: route oral. The settings on record: brain homogenate, read-out: Css. A digest of the protocol:
as §5

Data set [20] is described as follows: Drug concentration at steady state in mouse brain assessed as total compound level in brain homogenates at 80 mg/kg/day, po measured after 3 days. Type of data set: ADME, organism-based. Also on record: route oral. The settings on record: brain homogenate, read-out: Css. A digest of the protocol:
as §5

Data set [21] can be described thus: Drug concentration at steady state in mouse brain assessed as total compound level in brain homogenates at 210 mg/kg/day, po measured after 3 days. It is filed as ADME, organism-based. Also on record: route oral. The settings on record: brain homogenate, read-out: Css. A digest of the protocol: as §5
The nature of data set [22]: as §1. Type of data set: ADME, organism-based. More on the design: dose 10 mg/kg, route oral. The settings on record: brain.
The nature of data set [23]: as §2. It is filed as ADME, organism-based. Also on record: dose 10 mg/kg, route oral. The settings on record: brain.
A short description of data set [24]: as §3. It is filed as ADME, organism-based. Also on record: dose 10 mg/kg, route oral. The settings on record: plasma.
Data set [25] in a line: Unbound fraction in mouse brain. It is filed as ADME, tissue-based. A digest of the protocol:
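The fraction unbound in mouse brain tissue was estimated with an in vitro brain tissue binding assay.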

Data set [26] concerns Mus musculus. Description: Increase in survival in sc dosed mouse prion disease model assessed as extension of survival relative to untreated control. It is filed as functional.
Data set [27] has as its system Mus musculus. Description: Increase in survival in sc dosed mouse prion disease model assessed as increase in survival. It is filed as functional.
Data set [28] has as its system Mus musculus. In words: Antiprion activity against mouse RML prion protein infected in mouse assessed as mouse survival at 210 mg/kg/day (reference value: 118 +/- 1 days). It is filed as organism-based.
Data set [29] concerns Cervus elaphus nelsoni. Description: Antiprion activity against elk PrpC protein infected in mouse chronic wasting disease model assessed as increase in mouse survival (reference value: 108 +/- 3 days).
Data set [30] deals with Mus musculus. In words: Antiprion activity against mouse Scrapie prion protein ME7 infected in mouse assessed as mouse survival at 210 mg/kg/day (reference value: 126 +/- 2 days). It is filed as organism-based.

As a reminder, the pEC50 is −log10 of the EC50, conventionally taken in molar units. One may read the AUC as the area under the concentration-time curve, a measure of exposure. High values mean more exposure, low ones less exposure. As a reminder, the Cmax is the highest concentration seen after dosing. For `Cc1cccc(Nc2nc(-c3ccc(-c4cccnc4)cc3)cs2)n1`, in data set [1], the pEC50 was 7.17. In addition, the exposure (AUC) came to 10.9 µM·h in data set [2] and 15.6 µM·h in [4]. The Cmax in data set [3] turned out to be 2460 nM.
On to `Cc1cccc(Nc2nc(-c3ccc(N4CCOCC4)cc3)cs2)n1`, for which, in [1], the pEC50 was 7.29.
In data set [1], `Cc1ccc(Nc2nc(-c3ccncc3)cs2)nc1` had a pEC50 of 5.80. Also, in data set [5], the AUC stood at 9.7 µM·h.
As for `Cc1cccc(Nc2nc(-c3ccc(-c4ccnn4C)cc3)cs2)n1`, the pEC50 in data set [1] is 7.05.
Usually half-life stands for the time in which the quantity being followed falls by half. A higher half-life goes with slow decline. For orientation: clearance means a measure of how efficiently the substance is removed, as volume per time. The term bioavailability denotes dose-corrected exposure relative to a reference, in per cent. On to `C(=N/Nc1ccc(-c2cnco2)cc1)/c1ccncc1`, for which, in [6], the Kp was found to be 0.51. Besides, the Vd in [7] was determined as 1.53 L/kg. Also, the AUC in [8] was 2.06 µM·h; in data set [10] it was 1.06 µM·h; in data set [16], 0.83 µM·h. Moreover, the half-life is 0.22 h in [9] and 1.01 h in data set [12]. For the same compound, in [11], the clearance is 76 mL/min/kg. Further, the Cmax in data set [13] stood at 830 nM; in data set [14] it was 1760 nM; in data set [17], 460 nM. The compound further returned a bioavailability in [15] of 24.8%.
In the case of `c1ccc2cc(Nc3nc(-c4ccncc4)cs3)ncc2c1`, the concentration at 72 h was 20 nM in [18], 40 nM in data set [19], 80 nM in [20] and 100 nM in data set [21]. In data set [5], this compound gave an AUC of 59.1 µM·h.
In turn, `Cc1ccc(Nc2nc(-c3cc(-c4ccccc4)no3)cs2)nc1` had a pEC50 in data set [1] of 6.02. Moreover, the concentration at 72 h was determined as 880 nM in [18], 23300 nM in data set [19], 5390 nM in [20] and 12600 nM in data set [21]. This compound also showed an AUC in data set [5] of 23.2 µM·h.
In data set [1], `Cc1ccnc(Nc2nc(-c3ccncc3)cs2)c1` had a pEC50 of 5.30. The compound also had an AUC in [5] of 34.6 µM·h.
In turn, `Cc1cccc(Cn2cc(-c3ccc(-c4cccnc4)cc3)cn2)n1` had a pEC50 in [1] of less than 5.00.
`Cc1ccc(Nc2nc(-c3ccc(-c4ccccn4)s3)cs2)nc1` showed a negative-log EC50 (pEC50) in data set [1] of 5.92. For the same compound, the AUC in data set [5] came out at 4.6 µM·h.
`O=C(Nc1nc(-c2ccc(-c3ccccc3)cc2)cs1)C1CC1`: the AUC in data set [22] came out at 18.6 µM·h; in data set [24] it was 12.7 µM·h. In [23], this compound returned a Cmax of 4340 nM.
As usually defined, the fraction unbound is the share of the substance not bound to proteins or other matrix. On to `Cc1ccnc(Nc2nc(-c3ccc(-c4ccccn4)s3)cs2)c1`, for which the Kp in data set [6] was 5.53. For the same compound, the Vd in data set [7] is 12.6 L/kg. Further, the AUC was 0.82 µM·h in data set [8], 4.54 µM·h in data set [10], 60.2 µM·h in data set [5] and 0.3 µM·h in [16]. Moreover, the half-life in data set [9] is 1.18 h; in data set [12], 0.98 h. The same compound had a clearance in [11] of 151 mL/min/kg. In addition, the fraction unbound in [25] came out at 0.08. Also, the Cmax in data set [13] stood at 430 nM; in data set [14] it was 520 nM; in data set [17] it was 1620 nM. In addition, the bioavailability in data set [15] was found to be 27.3%.
In the case of `O=C(CN1CCCC1)Nc1ccc(Cc2ccc(NC(=O)CN3CCCC3)cc2)cc1`, in [26], the Activity is given as 12%. Further, the Survival in data set [27] came to 20%.
As for `Cc1cccc(Nc2nc(-c3cc4ccccc4o3)cs2)n1`, the pEC50 in data set [1] is 5.82. Moreover, the concentration at 72 h in data set [18] was 1310 nM; in data set [19], 3740 nM; in [20], 2700 nM; in data set [21], 3230 nM. Moreover, the AUC in [5] was 65.4 µM·h.
`Cc1cccc(Nc2nc(-c3ccc(-c4ccncc4)cc3)cs2)n1`: in data set [1], the pEC50 is 7.06. In addition, the AUC in [2] was 1.68 µM·h. The same compound came in with a Cmax in data set [3] of 500 nM.
Consider `Cc1cccc(Nc2nc(-c3ccc(-c4ccccc4)cc3)cs2)n1`, for which the pEC50 in [1] was 5.89. Also, in data set [6], the Kp was 2.6. Also, the AUC in data set [2] is 9.78 µM·h; in data set [8] it was 11.2 µM·h; in [10], 29.1 µM·h; in data set [5], 303 µM·h; in data set [4], 6.99 µM·h; in [16] it was 2.78 µM·h. Further, the concentration at 72 h in data set [18] came out at 8700 nM; in [19], 31800 nM; in data set [20], 19300 nM; in [21], 37400 nM. Besides, the results for the Survival in data set [28], in data set [29] and in data set [30] were 204 days, 237 days and 214 days, respectively. Moreover, the Vd in data set [7] was found to be 2.46 L/kg. The half-life in [9] was 2.16 h; in data set [12] it was 4.65 h. The compound also showed a clearance in [11] of 15.3 mL/min/kg. For the same compound, the fraction unbound in data set [25] was found to be 0.08. In addition, the values for the Cmax in data set [13], in data set [14] and in data set [17] were 1660 nM, 2490 nM and 2450 nM, respectively. Moreover, the bioavailability in [15] came out at 40.3%.
As for `COc1ccc(-c2csc(Nc3cc4ccccc4cn3)n2)cc1OC`, the concentration at 72 h is 30 nM in data set [18], 140 nM in data set [19], 60 nM in data set [20] and 320 nM in data set [21]. The compound further registered an AUC in data set [5] of 6.3 µM·h.
In data set [1], `c1ccc2cc(Nc3nc(-c4cc5ccccc5o4)cs3)ncc2c1` showed a pEC50 of 6.04. The compound also registered an AUC in data set [5] of 10.9 µM·h.
